High-throughput results as filed in PubChem.
CASP6 VEID inh: caspase-6 (human) enzyme inhibition. purified caspase-6, Z-VEID-R110 cleavage fluorescence. inhibition, % at 12.5 µM. actives 0.53% (n = 350,000). AID 686996;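 active = mean inhibition across replicates at least about 35%, with every replicate also reaching that limit, limit read from the data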
NSD2 inh: inhibitors of human histone methyltransferase NSD2; actives 0.54% (n = 310,000); O96028; inhibition, % at 12.5 µM; AID 743445; NSD2 peptide methylation, AlphaScreen, 120 min; in the data active = inhibition above about 50%
SIRT5 inh: inhibitors of human sirtuin-5 desuccinylase. actives 1.1% (n = 330,000). inhibition, % at 15 µM. AID 652115. Purified SirT5, succinyl-peptide AMC, trypsin-coupled fluorescence. Q9NXA8; in the data active = inhibition above about 15%
UCH37 inh: inhibitors of human deubiquitinating enzyme UCH37; purified proteasome/UCH37, Ub-AMC cleavage fluorescence; inhibition, % (test concentration not listed); actives 0.33% (n = 330,000); AID 588478;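 active = mean inhibition over replicate wells above about 20%, limit read from the data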
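system = Proteasome-associated human UCH37 deubiquitinase | amount = 0.15 nM proteasome as dispensed | medium = pH 7.4 Tris-HCl (50 mM) with ovalbumin, ATP-MgCl2, DTT | incubation = 30 min preincubation with enzyme, 25 min cleavage at room temperature | detection = AMC fluorescence 355/460 nm | read-out basis = percent inhibition | controls = no-proteasome and no-compound wells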
FGF22 binding: FGF22 (human) thermal shift binding; actives 1.5% (n = 340,000); recombinant FGF22 thermal shift, SYPRO orange fluorescence; percent of sucrose octasulfate shift, DMSO zero; AID 651658; activity (Tm shift, normalised), % at 9.99 µM;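 active = mean Tm shift, scaled 0 neutral to 100 positive control, at about 1.3% or above, every replicate too, limit read from the data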
AlphaScreen art: counter-screen for NSD2 inhibitors: AlphaScreen artifacts | shares compounds with NSD2 inh | AlphaScreen artifact counterscreen, preloaded methylated H4 peptide | AC35, µM (highest dose often 10 µM) | actives 9.4% (n = 1,500) | AID 1053174; call rule not given here
Large screens that a line does not name were inactive (follow-up assays come after a bar, where shown). Compounds with a hit are over-represented: about 2.6% of the library has one in this group of screens.

O=C1Cc2ccccc2C(=O)N1c1ccccc1	NSD2 inh 86.3 | AlphaScreen art inactive
COc1ccc(CCNc2c([N+](=O)[O-])ncn2C)cc1OC	NSD2 inh 60.6 | AlphaScreen art inactive
O=C(C[C@@H]1CC[C@H](NC(=O)Nc2ccccc2F)[C@H](CO)O1)NCc1ccccc1	none (no result: NSD2 inh, UCH37 inh)
Cc1ccc(C=NNC(=O)COc2ccc(C)cc2[N+](=O)[O-])cc1	none (no result: CASP6 VEID inh, NSD2 inh, SIRT5 inh, FGF22 binding)
Nc1nonc1C(=O)NCCNC(=O)c1ccccc1F	NSD2 inh 66.6 (no result: CASP6 VEID inh, SIRT5 inh, FGF22 binding) | AlphaScreen art inactive
Cc1cccc(C)c1NC(=O)c1c[nH]c2ccccc12	NSD2 inh 143.0 | AlphaScreen art inactive
C[C@@H]1CN([C@@H](C)CO)C(=O)Cc2cc(NS(C)(=O)=O)ccc2O[C@@H]1CN(C)S(=O)(=O)c1cn(C)cn1	none (no result: CASP6 VEID inh, NSD2 inh, SIRT5 inh, UCH37 inh)
CNCc1ccc(OCc2ccccc2)c(OC)c1	NSD2 inh 52.5 (no result: CASP6 VEID inh, SIRT5 inh, FGF22 binding) | AlphaScreen art inactive
CC1CC(C)CN(C(=O)c2ccc3c(c2NCCO)C(=O)c2ccccc2C3=O)C1 (stereo not given)	NSD2 inh 81.4 (no result: CASP6 VEID inh, SIRT5 inh, FGF22 binding) | AlphaScreen art 8.08µM
CCN(C(=S)Nc1ccc(C(C)=O)cc1)C1CCCCC1	NSD2 inh 53.4, SIRT5 inh 20.6 | AlphaScreen art inactive
O=c1cc(-c2cccc([N+](=O)[O-])c2)[nH][nH]1	none (no result: CASP6 VEID inh, SIRT5 inh, FGF22 binding)
C[C@@H]1CCCCO[C@H](CN(C)S(=O)(=O)c2cn(C)cn2)[C@@H](C)CN([C@H](C)CO)C(=O)c2cc(NS(=O)(=O)c3cn(C)cn3)ccc2O1	none (no result: NSD2 inh, UCH37 inh)
C[C@H](CO)N1C[C@H](C)[C@@H](CN(C)C(=O)NC2CCCC2)Oc2cc(/C=C/c3ccccc3)ccc2S1(=O)=O	none (no result: NSD2 inh, UCH37 inh)
CCS(=O)(=O)NCC[C@@H]1CC[C@@H](NC(=O)Cc2ccccn2)[C@@H](CO)O1	none (no result: NSD2 inh, UCH37 inh)
Cc1cnc(C2OCCO2)c2cccc(N)c12	CASP6 VEID inh 59.8, NSD2 inh 156.0 (no result: UCH37 inh) | AlphaScreen art inactive
COCCNC(=O)C(c1ccc(F)cc1)N(Cc1ccco1)C(=O)CCC(=O)Nc1ccccn1 (stereo not given)	none
CCCn1c2c(c(O)c(C(=O)NCCCN(CC)CC)c1=O)CCCC2	NSD2 inh 58.9 (no result: CASP6 VEID inh, SIRT5 inh, FGF22 binding) | AlphaScreen art inactive
CSCCC(NC(=O)c1ccccc1Cl)C(=O)NCC(c1ccc(F)cc1)N1CCOCC1 (stereo not given)	NSD2 inh 140.7 | AlphaScreen art inactive
CCCCCOC(=O)c1c(N)n(CCOC)c2nc3ccccc3nc12	NSD2 inh 61.3 (no result: CASP6 VEID inh, SIRT5 inh, FGF22 binding) | AlphaScreen art inactive
CN(CC(=O)Nc1ccc(Cl)c(C(F)(F)F)c1)C(=O)c1cc(=O)[nH]c2ccccc12	none
CCOC(=O)C1=CN(c2cccc(F)c2)C=C(C(=O)OCC)C1c1cc(OC)c(O)c([N+](=O)[O-])c1	NSD2 inh 57.1 (no result: CASP6 VEID inh, SIRT5 inh, FGF22 binding) | AlphaScreen art inactive
Cc1c(C(=O)Nc2ccc(-c3nnc4n3CCCCC4)cc2)oc2c1ccc1ccccc12	none (no result: CASP6 VEID inh, SIRT5 inh, FGF22 binding)
COCC(=O)Nc1ccc2c(c1)OC[C@@H](C)N(C(=O)c1cnccn1)C[C@@H](C)[C@@H](OC)CN(C)C2=O	none (no result: NSD2 inh, UCH37 inh)
Cc1cc(NC(=S)N(Cc2cccc(Br)c2)CC2CCC(C(=O)O)CC2)ccc1Cl (stereo not given)	none (no result: SIRT5 inh)
COc1ccc(OCCSc2nnc(CCNC(=O)c3ccc(Cl)c(Cl)c3)n2C)cc1	NSD2 inh 59.1 | AlphaScreen art inactive
Cc1noc(C)c1NC(=O)NCC[C@@H]1CC[C@H](NC(=O)c2ccncc2)[C@@H](CO)O1	none (no result: NSD2 inh, UCH37 inh)
COc1cccc(CNc2cccc3cccnc23)c1O	NSD2 inh 50.3 (no result: CASP6 VEID inh, SIRT5 inh, FGF22 binding) | AlphaScreen art inactive
CN1CCCCc2c1nc1ccccc1c2N (tested in a mixture with another compound)	NSD2 inh 82.9 (no result: CASP6 VEID inh, SIRT5 inh, FGF22 binding) | AlphaScreen art inactive
Cc1cc2c(OCC(O)CNC3CCCCC3)cccc2[nH]1 (stereo not given)	NSD2 inh 54.0 | AlphaScreen art inactive
CCC(=O)Nc1ccc2c(c1)OC[C@H](C)N(C(=O)Cc1cccnc1)C[C@@H](C)[C@H](OC)CN(C)C2=O	none (no result: NSD2 inh, UCH37 inh)
Cc1ccc(O)c(CNc2cccc3cccnc23)c1	NSD2 inh 117.7 | AlphaScreen art inactive
CN1CC2(Cc3c1ccc1ccccc31)C(=O)OC(C)(C)OC2=O	NSD2 inh 86.6 (no result: CASP6 VEID inh, SIRT5 inh, FGF22 binding) | AlphaScreen art inactive
COc1ccc(CC(=O)NN=C(C)CC(=O)Nc2ccc(N(C)C)cc2)cc1	none (no result: CASP6 VEID inh, NSD2 inh, SIRT5 inh, FGF22 binding)
CCS(=O)(=O)NCC[C@@H]1CC[C@@H](NC(=O)C2CCC2)[C@H](CO)O1	none (no result: NSD2 inh, UCH37 inh)
O=C(Nc1cccc(O)c1)c1ccc(Br)cc1	NSD2 inh 67.4 (no result: CASP6 VEID inh, SIRT5 inh, FGF22 binding) | AlphaScreen art inactive
C[C@@H]1CCCCO[C@H](CN(C)CC2CCCCC2)[C@@H](C)CN([C@H](C)CO)C(=O)c2cc(NC(=O)NC3CCCCC3)ccc2O1	none (no result: CASP6 VEID inh, NSD2 inh, SIRT5 inh, UCH37 inh)
COC(=O)c1ccccc1NC(=O)CN(c1cc(OC)ccc1OC)S(C)(=O)=O	none (no result: CASP6 VEID inh, SIRT5 inh, FGF22 binding)
COc1cccc(N)c1	none (no result: NSD2 inh, SIRT5 inh, UCH37 inh)
CCOC(=O)c1sc2nc(C)nc(NC3CCC(O)CC3)c2c1C (stereo not given)	NSD2 inh 90.6 | AlphaScreen art inactive
C/C=C/c1ccc2c(c1)O[C@@H](CN(C)C(=O)NC1CCCCC1)[C@@H](C)CN([C@@H](C)CO)S2(=O)=O	none (no result: NSD2 inh, UCH37 inh)
Cc1noc(C)c1NC(=O)Nc1ccc2c(c1)CC(=O)N([C@H](C)CO)C[C@H](C)[C@@H](CN(C)CC1CC1)O2	none (no result: NSD2 inh, UCH37 inh)
Cc1noc(C)c1S(=O)(=O)N(C)C[C@H]1OCc2ccccc2-c2ccccc2C(=O)N([C@H](C)CO)C[C@H]1C	none (no result: NSD2 inh, UCH37 inh)
Fc1ccc(NC(=S)Nc2ccc3nccnc3c2)cc1	NSD2 inh 104.7 | AlphaScreen art inactive
CN1C(=O)c2cc(NC(=O)C3CCCC3)ccc2OC[C@H]2O[C@H](CC(=O)NCCc3ccncc3)CC[C@H]21	none (no result: NSD2 inh, UCH37 inh)
C[C@H](NC(=O)c1ccccc1)C(=O)N1CCN(Cc2ccc3c(c2)OCO3)CC1	none
CNc1ccc(Br)cc(C(=O)/C=C/c2ccc(OC)cc2)c1=O	NSD2 inh 66.2 (no result: CASP6 VEID inh, SIRT5 inh, FGF22 binding) | AlphaScreen art inactive
CCOc1cc(C=NO)cc(Cl)c1OC	none (no result: CASP6 VEID inh, NSD2 inh, SIRT5 inh, FGF22 binding)
